Experimental data as given in article PMC4291883 (Asian Journal of Andrology, 2014).
“Also recorded” adds a separate entry of the source. Residues, ends and D or L forms follow the SMILES beside them.

Tests used:
rat thoracic aorta = biological target: T1, rat thoracic aorta (Rattus norvegicus, UniProt P49684); settings: comparison of U-II, P5U and UPG84
T1 sequence (P49684 1-386): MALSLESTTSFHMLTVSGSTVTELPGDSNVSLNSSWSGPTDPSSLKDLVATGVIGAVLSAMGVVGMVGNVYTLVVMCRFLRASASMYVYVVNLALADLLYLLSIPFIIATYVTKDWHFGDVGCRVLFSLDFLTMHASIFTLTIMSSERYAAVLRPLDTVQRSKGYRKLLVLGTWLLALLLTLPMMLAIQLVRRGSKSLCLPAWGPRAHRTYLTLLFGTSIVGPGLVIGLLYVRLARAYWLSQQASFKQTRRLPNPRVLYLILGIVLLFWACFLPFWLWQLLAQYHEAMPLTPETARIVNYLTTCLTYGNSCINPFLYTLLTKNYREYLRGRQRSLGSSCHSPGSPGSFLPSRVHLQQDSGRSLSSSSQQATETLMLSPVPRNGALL
Method in brief: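 Thoracic aorta from male Wistar rats (200–250 g) killed under anaesthesia was cut helically into two parallel strips and the endothelium rubbed off. Strips were held in bicarbonate salt solution at 37°C gassed with 95% O2/5% CO2, 5 mN load, isotonic recording. After 60 min equilibration they were checked with noradrenaline 1 μmol l−1 and re-equilibrated 60 min. Cumulative concentration-response curves were fitted by sigmoidal regression; EC50 expressed as pD2 (−log EC50).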

[1] = test system: intracavernous pressure in anesthetized rats; experiment: Monitoring of intracavernous pressure; assay type: in vivo, male Wistar rats; settings: for ICP effect compared with U-II and/or P5U (in words): comparison between the peptides; for effect on ICP / penile erection (in words): lowest dose
Method in brief: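 Male Wistar rats (200–250 g) under i.p. urethane (1 g kg−1); carotid catheter records systemic pressure; 26-gauge needle through right crus into the cavernosal space records ICP; injections via the other crus. Test compound given at 0.03, 0.1, 0.3 and 1 nmol in 50 μl saline, next dose ≥5 min after return to baseline; ACh 5 nmol ends each run. Read-outs are ΔICP (mmHg) and AUC (mmHg × s); mean ± s.e.m., 5–7 experiments; ANOVA with Bonferroni post-test.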

[2] = test system: intracavernous pressure in rats; settings: intracavernous administration in rats; cited from earlier work
[3] = test system: human corpus cavernosum strips; settings: cited from earlier work
vascular smooth muscle = settings: cited from earlier work

| SMILES | agonist activity / potency (in words) (rat thoracic aorta) | ICP effect compared with P5U 1 nmol (in words) ([1]; 0.03 nmol intracavernous, compared with P5U at 1 nmol) | ICP effect compared with highest dose of U-II, 1 nmol (in words) ([1]; 0.03 nmol intracavernous, compared with U-II at 1 nmol) | ICP effect compared with U-II and/or P5U (in words) ([1]; 0.03–1 nmol intracavernous) | effect on ICP / penile erection (in words) ([1]; 0.03 nmol intracavernous) | increase in ICP, area under the curve ([1]; 0.1 nmol intracavernous, 50 μl saline, urethane anesthesia, mean ± s.e.m., n = 7) | ICP effect compared with U-II 0.3 nmol (in words) ([1]; 0.1 nmol intracavernous, compared with U-II at 0.3 nmol per rat) | delta of increase in ICP (in words) ([1]; 0.03–1 nmol intracavernous, delta in mmHg) | effect on ICP (in words) ([1]; doses of 0.1, 0.3 and 1 nmol intracavernous) | ICP increase (in words) [2] | relaxation of human corpus cavernosum (in words) [3] | vasoconstrictor potency (in words) (vascular smooth muscle) | ICP effect (in words) ([1]; 0.1 nmol intracavernous) |
| --- | --- | --- | --- | --- | --- | --- | --- | --- | --- | --- | --- | --- | --- |
| CC(C)[C@H](NC(=O)[C@@H]1CSSC(C)(C)[C@H](NC(=O)[C@@H](N)CC(=O)O)C(=O)N[C@@H](Cc2ccccc2)C(=O)N[C@H](Cc2c[nH]c3ccccc23)C(=O)N[C@@H](CCCN)C(=O)N[C@@H](Cc2ccc(N)cc2)C(=O)N1)C(=O)O [UPG84, H-Asp-c[Pen-Phe-DTrp-Orn-(pNH2) Phe-Cys]-Val-OH] (HELM PEPTIDE1{D.[Pen].F.[dW].[Orn].[Nc1ccc(C[C@H](N[*:1])C(=O)[*:2])cc1].C.V}$PEPTIDE1,PEPTIDE1,2:R3-7:R3$$$V2.0) | showed the highest activity compared with the endogenous ligand, U-II, or P5U; also recorded: more potent than U-II or P5U | comparable to the penile erection induced by P5U at the dose of 1 nmol | showed an effect similar to the highest dose of U-II (1 nmol); also recorded: comparable profile to that elicited by the highest dose of U-II (1 nmol); also recorded: comparable to the highest tested dose of U-II (1 nmol) | caused a significant increase in ICP compared to the endogenous ligand, U-II, and to P5U; also recorded: even more effective than P5U | induced a prominent penile erection in rat; also recorded: elicited a marked increase in ICP, expressed as area, compared with vehicle | – | – | – | – | – | – | – | – |
| CC(C)[C@H](NC(=O)[C@@H]1CSSC(C)(C)[C@H](NC(=O)[C@@H](N)CC(=O)O)C(=O)N[C@@H](Cc2ccccc2)C(=O)N[C@@H](Cc2c[nH]c3ccccc23)C(=O)N[C@@H](CCCCN)C(=O)N[C@@H](Cc2ccc(O)cc2)C(=O)N1)C(=O)O [P5U, H-Asp-c[Pen-Phe-Trp-Lys-Tyr-Cys]-Val-OH] (HELM PEPTIDE1{D.[Pen].F.W.K.Y.C.V}$PEPTIDE1,PEPTIDE1,2:R3-7:R3$$$V2.0) | higher activity (pD2) when compared to the endogenous ligand U-II | – | – | elicited a significant increase in ICP as compared to U-II | did not affect the ICP | 73.95 ± 7.312 mmHg × s | comparable to the effect elicited by U-II at a dose of 0.3 nmol; also recorded: not statistically different from the effect elicited by U-II at a dose of 0.3 nmol per rat | displays the same profile of the area under the curve | significantly raises ICP | – | – | – | – |
| CC(C)[C@H](NC(=O)[C@@H]1CSSC[C@H](NC(=O)[C@H](CC(=O)O)NC(=O)[C@@H]2CCCN2C(=O)[C@@H](NC(=O)[C@@H](N)CCC(=O)O)[C@@H](C)O)C(=O)N[C@@H](Cc2ccccc2)C(=O)N[C@@H](Cc2c[nH]c3ccccc23)C(=O)N[C@@H](CCCCN)C(=O)N[C@@H](Cc2ccc(O)cc2)C(=O)N1)C(=O)O [U-II, H-Glu-Thr-Pro-Asp-c[Cys-Phe-Trp-Lys-Tyr-Cys]-Val-OH] | – | – | – | – | – | – | – | – | – | dose-dependent increase in intracavernous pressure (ICP) | relaxes human corpus cavernosum strips in endothelium-and NO-dependent manner | most potent vasoconstrictor compound identified | already detectable |
